Experimental findings from ChEMBL document CHEMBL2163200, “Synthesis, biological evaluation, and structure-activity relationships of novel substituted N-phenyl ureidobenzenesulfonate derivatives blocking cell cycle progression in S-phase and inducing DNA double-strand breaks” (J Med Chem, 2012) are described below.

Active and inactive are the calls of the source. No cut-off for these calls is given here.

In one assay the test system is MCF7. Kind of assay: Cytotoxicity against human MCF7 cells after 48 hrs by SRB assay. As to conditions: MCF7, 48 h. The format is functional, cell-based. Summed up:
(§1)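 NCI sulforhodamine B protocol. Cells were grown in high-glucose DMEM with 5% FBS and seeded per well at 4 × 10^3 (HT-29), 3.5 × 10^3 (M21) or 3 × 10^3 (MCF-7), then allowed 24 h to attach. Serial dilutions from 200 μM to 780 nM final were applied in DMSO <0.5% for 48 h. Cells were fixed with cold TCA (10% final) and stained with SRB, with absorbance read at 530–568 nm. Growth inhibition was computed against day-0 plates, giving the 50% inhibitory concentration. At least two experiments in triplicate, CV <10%.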

In another assay the test system is HT-29. Kind of assay: Cytotoxicity against human HT-29 cells after 48 hrs by SRB assay. Format: functional, cell-based. As to conditions: HT-29, 48 h. In short, it runs like this:
as §1

For assay [1], the system named is Jurkat. Kind of assay: Cell cycle arrest in human Jurkat E6-1 cells assessed as accumulation at G0/G1 phase at 16 uM after 24 hrs by FACS flow cytometry. Format: functional. Summed up: (§2)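 Jurkat E6 cells cultured in RPMI 1640 with 10% FBS at 37 °C, 5% CO2. Compounds serially diluted in medium, starting 50% above the M21 IC50. 4.0 × 10^5 cells were exposed for 24 h. Cells were washed with PBS, chicken red blood cells added as internal standard, and fixed in ice-cold EtOH. After 1 h on ice in PBS with 1 μg/mL DAPI, phase distribution was read by flow cytometry. DMSO-treated cells served as control.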

The subject of assay [2] is Jurkat. The experiment in a line: Cell cycle arrest in human Jurkat E6-1 cells assessed as accumulation at G2/M phase at 16 uM after 24 hrs by FACS flow cytometry. The format is functional. In short, it runs like this: as §2
The subject of assay [3] is M21. Kind of assay: Cytotoxicity against human M21 cells after 48 hrs by SRB assay. As to conditions: M21, 48 h. Format: functional, cell-based. Summed up:
as §1

For assay [4], the system named is Jurkat. The experiment in a line: Cell cycle arrest in human Jurkat E6-1 cells assessed as accumulation at S phase at 16 uM after 24 hrs by FACS flow cytometry. Format: functional. Summed up:
(§3)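 Jurkat E6 cells grown in RPMI 1640 with 10% FBS at 37 °C, 5% CO2. Compounds were serially diluted in medium starting 50% above the M21 IC50. 4.0 × 10^5 cells were exposed for 24 h, then washed and spiked with chicken red blood cells as internal standard. Cells were fixed in ice-cold ethanol, stained with 1 μg/mL DAPI on ice for 1 h, and phase distribution was read by flow cytometry. The control was 0.5% DMSO.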

Assay [5] has as its system Jurkat. The experiment in a line: Cell cycle arrest in human Jurkat E6-1 cells assessed as accumulation at G2/M phase at 9.3 uM after 24 hrs by FACS flow cytometry. The format is functional. Summed up: as §3
Assay [6] has as its system Jurkat. Kind of assay: Cell cycle arrest in human Jurkat E6-1 cells assessed as accumulation at G0/G1 phase at 9.3 uM after 24 hrs by FACS flow cytometry. Format: functional. In short, it runs like this:
as §2

In assay [7] the test system is M21. Kind of assay: Induction of DNA damage response in human M21 cells assessed as phosphorylation of H2AX into gammaH2AX at IC50 after 24 hrs by DAPI staining-based immunofluorescence assay. The format is functional, cell-based. Summed up: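 M21 cells (1 × 10^5) on fibronectin-coated coverslips, grown 24 h, then exposed to agent for 24 h at 37 °C; 0.5% DMSO control. Fixed with 3.7% formaldehyde and permeabilized with 0.1% saponin/3% BSA. Probed with mouse anti-H2AX pS139 antibody for 2 h at room temperature. Nuclei counterstained with DAPI; nuclear γH2AX foci viewed by epifluorescence microscopy.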

The subject of the next assay is HT-1080. Kind of assay: Antitumor activity against human HT1080 cells xenografted in chicken chorioallantoic membrane assessed as inhibition of tumor growth at 30 ug per egg, iv administered on day 11 measured on day 17 by CAM assay. Format: functional. Summed up:
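HT-1080 fibrosarcoma cells (3.5 × 105/egg) were applied onto freshly exposed CAM of fertilized chicken eggs. On day 11, drug from a DMSO stock was diluted in Cremophor EL/99% ethanol/PBS (1/1/14 v/v) and 100 μL was injected into a vein under the CAM. Groups of 10–12 eggs were kept to day 17, embryos were euthanized at 4 °C for ≥4 h, and tumor wet weight was recorded.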

The test system of assay [8] is Jurkat. Kind of assay: Cell cycle arrest in human Jurkat E6-1 cells assessed as accumulation at S phase at 9.3 uM after 24 hrs by FACS flow cytometry. The format is functional. Summed up:
(§4)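 Jurkat E6 T-lymphoblasts in RPMI 1640 with 10% FBS, 37 °C, 5% CO2. […] Chicken red blood cells were added as internal standard. Cells were fixed in ice-cold EtOH and stained with 1 μg/mL DAPI on ice for 1 h before flow cytometry of phase distribution. Vehicle control was 0.5% DMSO.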

Assay [9] concerns Jurkat. Kind of assay: Cell cycle arrest in human Jurkat E6-1 cells assessed as accumulation at G2/M phase at 29 uM after 24 hrs by FACS flow cytometry. Format: functional. Summed up:
as §3

The test system of assay [10] is Jurkat. The experiment in a line: Cell cycle arrest in human Jurkat E6-1 cells assessed as accumulation at G0/G1 phase at 29 uM after 24 hrs by FACS flow cytometry. The format is functional. In short, it runs like this:
as §2

Assay [11] concerns Jurkat. Kind of assay: Cell cycle arrest in human Jurkat E6-1 cells assessed as accumulation at S phase at 29 uM after 24 hrs by FACS flow cytometry. Format: functional. In short, it runs like this: as §4
Assay [12] has as its system Jurkat. The experiment in a line: Cell cycle arrest in human Jurkat E6-1 cells assessed as accumulation at G2/M phase at 1.7 uM after 24 hrs by FACS flow cytometry. Format: functional. Summed up:
as §2

In assay [13] the test system is Jurkat. Kind of assay: Cell cycle arrest in human Jurkat E6-1 cells assessed as accumulation at S phase at 1.7 uM after 24 hrs by FACS flow cytometry. Format: functional. Summed up:
as §3

For assay [14], the system named is Jurkat. Kind of assay: Cell cycle arrest in human Jurkat E6-1 cells assessed as accumulation at G0/G1 phase at 1.7 uM after 24 hrs by FACS flow cytometry. The format is functional. In short, it runs like this:
as §2

The subject of assay [15] is Jurkat. The experiment in a line: Cell cycle arrest in human Jurkat E6-1 cells assessed as accumulation at G2/M phase at 63 uM after 24 hrs by FACS flow cytometry. Format: functional. In short, it runs like this:
as §3

In assay [16] the test system is Jurkat. The experiment in a line: Cell cycle arrest in human Jurkat E6-1 cells assessed as accumulation at G0/G1 phase at 63 uM after 24 hrs by FACS flow cytometry. The format is functional. In short, it runs like this: as §2
The test system of assay [17] is Jurkat. The experiment in a line: Cell cycle arrest in human Jurkat E6-1 cells assessed as accumulation at S phase at 63 uM after 24 hrs by FACS flow cytometry. The format is functional. In short, it runs like this:
as §4

Assay [18] concerns Jurkat. The experiment in a line: Cell cycle arrest in human Jurkat E6-1 cells assessed as accumulation at G2/M phase at 13 uM after 24 hrs by FACS flow cytometry. The format is functional. In short, it runs like this:
as §2

In assay [19] the test system is Jurkat. The experiment in a line: Cell cycle arrest in human Jurkat E6-1 cells assessed as accumulation at S phase at 13 uM after 24 hrs by FACS flow cytometry. The format is functional. Summed up: as §3
The subject of assay [20] is Jurkat. The experiment in a line: Cell cycle arrest in human Jurkat E6-1 cells assessed as accumulation at G0/G1 phase at 13 uM after 24 hrs by FACS flow cytometry. Format: functional. In short, it runs like this: as §2

As for `CCc1ccccc1NS(=O)(=O)c1ccc(NC(=O)NCCCl)cc1`, the IC50 in the assay on MCF7 came to 33 µM; in the assay with HT-29, 40 µM; in the assay on M21 [3], 68 µM. The Activity turned out to be 41% with Jurkat [1], 16% in the assay on Jurkat [2] and 43% with Jurkat [4].
On to `CCc1ccccc1OS(=O)(=O)c1ccc(NC(=O)NCCCl)cc1`, for which the IC50 stood at 19 µM in the assay on MCF7, 17 µM with HT-29 and 13 µM with M21 [3]. In addition, the Activity in the assay with Jurkat [5] was 17%; in the assay on Jurkat [6] it was 6%; with Jurkat [8], 77%. In addition, the outcome with M21 [7] was Active. In addition, the TGI with HT-1080 is on record as 49%.
For `CCCc1ccccc1NS(=O)(=O)c1ccc(NC(=O)NCCCl)cc1`, the Activity is recorded as 28% in the assay on Jurkat [9], 28% in the assay on Jurkat [10] and 44% with Jurkat [11]. Further, the IC50 with HT-29 was 21 µM; in the assay on M21 [3] it was 29 µM.
For `CCCc1ccccc1OS(=O)(=O)c1ccc(NC(=O)NCCCl)cc1`, the Activity in the assay on Jurkat [12] came out at 11%; in the assay with Jurkat [13], 73%; in the assay with Jurkat [14], 16%. The half-inhibitory concentration (IC50) with MCF7 came out at 3.6 µM; in the assay on HT-29, 2.5 µM; in the assay on M21 [3], 2.1 µM. Also, the result in the assay with M21 [7] was Active. Besides, in the assay on HT-1080, the TGI was found to be 49%.
For `Cc1ccccc1NS(=O)(=O)c1cccc(NC(=O)NCCCl)c1`, the half-inhibitory concentration (IC50) came to 86 µM in the assay on MCF7, 71 µM in the assay on HT-29 and 91 µM in the assay on M21 [3]. The Activity stood at 14% in the assay with Jurkat [15], 41% in the assay with Jurkat [16] and 45% in the assay with Jurkat [17].
With `CCCc1ccccc1OS(=O)(=O)c1cccc(NC(=O)NCCCl)c1`, the IC50 in the assay with HT-29 was found to be 15 µM; in the assay on M21 [3], 17 µM. Besides, the Activity was determined as 17% with Jurkat [18], 36% in the assay with Jurkat [19] and 47% with Jurkat [20].
